Screening results (PubChem)
The list is not random: actives were taken first. Their share in the collection is about 4.2%.
TMEM16A inh = TMEM16A chloride channel inhibitors, primary screen, cell-based, HTS | HEK293 TMEM16A/YFP iodide influx fluorescence, ionomycin | AID 588511, 2011 | normalized B-score (activity score, 25-100; higher = stronger inhibition) at 10 µM | 1.2% of 310,000 active;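 active = ratio plate-corrected score three or more library SD toward inhibition, starting fluorescence score within five deviations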;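 also: score derived from kinetic fluorescence span divided by baseline fluorescence per well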
UPR CHOP act = activators of apoptotic CHOP UPR arm, primary screen, cell-based, CHO-CHOP luciferase reporter, luminescence, uHTS. UPR activation; percent of tunicamycin response over DMSO baseline. activation, % at 10 µM. 0.34% of 330,000 active;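 active = at 10 µM dose, activation of 40% or more, normalized to positive control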
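System: CHO-CHOP luciferase reporter cell line | Buffer or medium: F12 medium containing 10% fetal bovine serum | Doses: One dose, 10 µM in 0.5% DMSO | Times: 6 h compound exposure at 37 °C after overnight seeding | Signal: Luciferase luminescence | Read-out: % activation vs tunicamycin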
Hep lipid drop = inhibitors of hepatocyte lipid droplet formation, primary screen, imaging, high-throughput imaging, BODIPY stain; AID 1656, 2009; inhibition, % at 6.5 µM; AML12 mouse hepatocytes, oleate lipid droplets; 0.4% of 240,000 active;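 active = lipid droplet intensity inhibited by at least 50%, with more than 500 cells counted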
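Test system: AML12 mouse liver cells; schedule: overnight exposure; technique: high-content imaging of BODIPY-stained droplets and DAPI nuclei; read-out: % inhibition of corrected integrated BODIPY droplet signal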
CHOP inh = inhibitors of CHOP promoter induction, primary screen, cell-based, unfolded protein response, luciferase reporter; CHO-K1 CHOP-promoter luciferase, tunicamycin-induced, 15-18 h; inhibition, % at 10 µM; 3.8% of 220,000 active; AID 2732, 2010;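 active = compounds that reduced the stress-induced luciferase reporter signal by more than about 70% of percent inhibition, limit read from the data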
XBP1 UPR activ = activators of adaptive XBP1 UPR arm, primary screen, cell-based, CHO-XBP1 luciferase reporter, luminescence, uHTS | IRE1-XBP1 UPR activation; percent of tunicamycin response, DMSO as zero | activation, % at 20 µM | 0.33% of 330,000 active;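 active = versus positive control, 20 µM dose yields 30% or more activation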
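assay system = CHO-XBP1 luciferase reporter cells | amount = 1000 cells/well | buffer or medium = F12 plus 10% FBS | compound dosing = single point, 20 µM final compound, 1% DMSO | incubation = 16-18 h cell attachment at 37 °C, then 6 h compound exposure | detection = Steady-Glo luminescence read | controls = tunicamycin 10 µg/mL and vehicle-only wells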
ANO1 activ = TMEM16A chloride channel activators or potentiators, primary screen, cell-based, HTS; 0.3% of 340,000 active; Anoctamin-1 (Mus musculus), Q8BHY3; HEK293 TMEM16A/YFP-H148Q/I152L, iodide quench fluorescence; hits give low values; B-score at 10 µM;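 active = fluorescence-ratio B-score plate-corrected deviation score at least 3 library SD below zero, with starting fluorescence score within 5 deviations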;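 also: channel opened by trigger with iodide after compound preincubation; score built on the fluorescence ratio of max minus min over baseline; more negative score means more quench and so TMEM16A activation or potentiation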
TMEM16A reconf = TMEM16A chloride channel inhibitors, confirmation, cell-based, re-confirmation | shares compounds with TMEM16A inh | HEK293 TMEM16A/YFP-H148Q, iodide quench fluorescence; ionomycin added to raise cell calcium | inhibition, % at 10 µM | 39% of 2,300 active | AID 652189, 2013;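 active = mean duplicate percent inhibition, scaled so buffer wells are 0 and the reference blocker 100, over three buffer SD above buffer mean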
HEK293 Ca mobil = calcium mobilization in TMEM16A/YFP HEK293 cells, confirmation, counter-screen for TMEM16A inhibitor project | shares compounds with TMEM16A inh | Fluo4 calcium mobilization | calcium response (% of ionomycin), % at 10 µM | 2% of 2,300 active;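 active = duplicate-averaged calcium signal over 20% of the ionomycin maximum, relative to buffer baseline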;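 also: each well's signal is peak minus trough fluorescence divided by its pre-addition baseline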
Parental YFP cnt = iodide YFP quench changes in parental YFP-HEK293, counter-screen for TMEM16A inhibitor project, cell-based | AID 652233, 2013 | shares compounds with TMEM16A inh | ionomycin | YFP ratio F(max-min)/F0 at 10 µM | 2,300 tested, under 10 active;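 active = yellow fluorescent protein signal ratio exceeding the buffer control mean by over 5 SD of those controls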;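 also: ratio is mean of duplicate wells from kinetic YFP trace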
ClC-1 rat inh = ClC-1 chloride channel inhibition, selectivity assay for TMEM16A inhibitor project, cell-based, voltage-dependent ClC-1 | shares compounds with TMEM16A inh | CHO ClC-1-YFP, iodide influx fluorescence quench; iodide control reads 0, buffer control 100 | ratio percent, % at 10 µM | 2,300 tested, under 10 active;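 active = duplicate-mean ratio percent above the mean of iodide-only control wells, which defines zero, plus 5 of their SD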;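 also: higher percent means stronger block of ClC-1 iodide influx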
Numbers stand for hits; - = inactive; ? = inconclusive; . = no result given.

SMILES	TMEM16A inh	UPR CHOP act	Hep lipid drop	CHOP inh	XBP1 UPR activ	ANO1 activ	TMEM16A reconf	HEK293 Ca mobil	Parental YFP cnt	ClC-1 rat inh
COc1cc(Cl)c(C)cc1NC(=O)CN(C)Cc1cccc(OC)c1OC	25	-	-	-	-	-	19.5%	-	-	-
N#CC1=C(N)OC2=C(CCc3ccccc32)C1c1ccccc1Cl (stereo not given)	-	-	?	87.5	-	-	38.5%	-	-	-
COc1ccccc1NC(=S)NC(=O)c1ccc(Cn2cc(Br)cn2)cc1	-	-	-	-	-	-	.	.	.	.
COc1ccccc1OCC(=O)NCC1CCCCC1	100	-	-	-	-	-	-	-	-	-
O=C(CCNS(=O)(=O)c1ccc(Cl)cc1)NCc1cccs1	-	-	-	-	-	-	.	.	.	.
N#Cc1c(NC(=S)NC(=O)c2ccccc2)sc2c1CCN(CCc1ccccc1)C2	-	-	-	-	-	.	.	.	.	.
O=C(NCCc1ccccc1)C(=O)NCCC1CCCCN1S(=O)(=O)c1cccs1 (stereo not given)	-	-	.	.	-	-	.	.	.	.
COc1ccc(C2CC(=O)c3cnc(N4CCN(Cc5ccccc5)CC4)nc3C2)cc1 (stereo not given)	25	-	-	-	-	-	-	-	-	-
O=C(Nc1ccc(S(=O)(=O)N2CCOCC2)cc1)C1CCCCC1	25	-	-	-	-	-	-	-	-	-
O=C1Nc2ccc(Br)cc2/C1=C/C(=O)c1ccccc1	.	.	.	.	.	-	.	.	.	.
CCN(CC)CCCNC(=O)c1cc2nc(-c3ccccc3)cc(C(F)(F)F)n2n1	100	-	-	.	-	-	-	-	-	-
Cc1cccc(N/N=C/c2ccccc2O)c1	-	-	-	-	-	-	.	.	.	.
Cc1nn(Cc2ccc(F)cc2)c2sc(C(=O)Nc3ccccc3N3CCOCC3)cc12	-	-	-	-	-	-	.	.	.	.
COc1cc(S(=O)(=O)NCC2OCCc3ccccc32)ccc1-n1cnnn1 (stereo not given)	-	-	-	-	-	-	.	.	.	.
COC(=O)[C@@]12CCCN1[C@H](c1ccc(-c3ccc(Cl)c(Cl)c3)cc1)[C@H]1C(=O)N(C)C(=O)[C@H]12	100	-	.	.	-	-	-	-	-	-
CC(C)CC1NC(=S)N(Cc2ccccc2)C1=O (stereo not given)	-	-	-	-	-	-	.	.	.	.
Cc1ccc(-c2nnc(N3CCN(c4ccccn4)CC3)c3ccccc23)cc1	25	-	-	-	-	-	28%	-	-	-
Clc1ccc2[nH]c3c(c2c1)CNCC3	-	-	-	.	-	-	.	.	.	.
CC(C)c1cc(CN2C(C)COCC2C)cc(C(C)C)c1O (stereo not given)	.	.	.	.	.	-	.	.	.	.
Cc1sc2c(c1C)c(=O)n(-c1ccc(F)cc1)c(=O)n2CC(=O)NCc1ccco1	.	.	.	-	.	-	.	.	.	.
COc1ccc(NC(=S)NCc2ccc(S(N)(=O)=O)cc2)cc1OC	-	-	-	-	-	-	.	.	.	.
CCCCC1(C)OC(=O)C(=Cc2ccc(N(C)C)cc2)C(=O)O1 (stereo not given)	-	-	.	-	-	-	22%	-	-	-
CC1(C)C(C=C(Cl)Cl)C1C(=O)N/N=C/c1ccccc1F (stereo not given)	25	-	-	.	-	-	-	-	-	-
CN1/C(=C\C(=O)c2cccnc2)C(C)(C)c2ccccc21	-	-	-	-	-	-	.	.	.	.
O=C(NCC1(c2ccccc2)CCCC1)C(=O)NCC1(c2ccccc2)CCCC1	.	.	-	-	.	-	.	.	.	.
SMILES	TMEM16A inh	UPR CHOP act	Hep lipid drop	CHOP inh	XBP1 UPR activ	ANO1 activ	TMEM16A reconf	HEK293 Ca mobil	Parental YFP cnt	ClC-1 rat inh
O=C1NC(=S)N/C1=C/c1ccc2ccccc2c1	-	-	-	.	-	-	.	.	.	.
CCN(CC)S(=O)(=O)c1ccc(NC(=O)C(OC)c2ccccc2)cc1 (stereo not given)	25	-	-	-	-	-	-	-	-	-
O=C(O)c1ccccc1N/N=C/c1cc(Br)cc(Br)c1O	25	-	-	-	-	-	78.5%	-	-	-
CCc1nnc(NC(=O)c2c(O)c3cccc4c3n(c2=O)CC4)s1	.	.	-	.	.	.	.	.	.	.
O=C1CCCc2cc3c(cc21)CC1(C3)Cc2cc3c(cc2C1)C(=O)CCC3	25	-	-	-	-	-	20%	-	-	-
COc1ccc(CCNC(=O)CN2C(=O)COc3ccc(S(=O)(=O)N4CCOCC4)cc32)cc1OC	-	-	-	.	-	-	.	.	.	.
CCOc1ccccc1OCCCCCc1c(C)n[nH]c1C	-	-	.	-	-	-	.	.	.	.
Nc1c(C(=O)c2ccccc2)sc2nsc(SCCN3CCCC3)c12	-	-	-	-	-	-	-	-	-	-
COc1ccc(-n2c(CCC(=O)O)ccc2-c2ccc(F)cc2)c(OC)c1	-	-	-	.	-	-	.	.	.	.
O=C(Oc1cccc2ccccc12)c1cc(Cl)nc2ccccc12	-	-	-	-	-	-	.	.	.	.
